Experimental data as given in ChEMBL document CHEMBL1155415, “Synthesis, characterization, and in vitro antimicrobial activities of 5-alkenyl/hydroxyalkenyl-2-phenylamine-1,3,4-oxadiazoles and thiadiazoles” (2010).
≈ marks a conversion by molar mass, not a printed value.

Assays:
Type in all cases: functional
Pseudomonas aeruginosa [1] = assay: Antibacterial activity against Pseudomonas aeruginosa ATCC 27853 after 18 to 24 hrs
Klebsiella pneumoniae [2] = assay: Antibacterial activity against Klebsiella pneumoniae after 24 hrs by disc diffusion method
Summary of the method: (§1)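 Agar disc diffusion. A standard inoculum of […] c.f.u./ml (0.5 McFarland) was spread evenly on agar. 6 mm Whatman no. 1 paper discs, dry-heat sterilized (140 °C, 1 h), were soaked in test compound and placed on nutrient agar. Plates were inverted and incubated 24 h at 37 °C. Read-out: diameter of the inhibition zone.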

Pseudomonas aeruginosa [3] = assay: Antibacterial activity against Pseudomonas aeruginosa ATCC 27853 after 24 hrs by disc diffusion method; summary of the method: as §1
Candida albicans [4] = assay: Antifungal activity against Candida albicans after 48 hrs by disk diffusion method
Summary of the method: (§2)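 Agar well diffusion with compounds in DMSO. The dish was lawned with a saline spore suspension, excess decanted, and dried 1 h at 37 °C. Wells were punched. Read-out: inhibition zone in mm. Griseofulvin served as standard and DMSO as negative control.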

Aspergillus fumigatus [5] = assay: Ratio of MFC to MIC for Aspergillus fumigatus
Summary of the method: (§3)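 MFC: 0.1 ml from each MIC tube was spread on agar and colonies were counted after 48 h at 35 °C. MFC is the lowest concentration killing 99.9% of the inoculum. The MFC/MIC ratio was then calculated to classify activity as fungistatic or fungicidal.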

Candida albicans [6] = assay: Antifungal activity against Candida albicans after 48 hrs by two fold dilution technique
Summary of the method: (§4)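 Broth MIC. Broth with log two-fold serial dilutions of compound was inoculated with about 1.6 × 10⁴–6 × 10⁴ c.f.u./ml of fungus and incubated 48 h at 35 °C. MIC is the lowest concentration arresting fungal growth.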

Aspergillus fumigatus [7] = assay: Antifungal activity against Aspergillus fumigatus after 48 hrs by two fold dilution technique; summary of the method: as §4
Klebsiella pneumoniae [8] = assay: Antibacterial activity against Klebsiella pneumoniae after 18 to 24 hrs
Pseudomonas aeruginosa [9] = assay: Antibacterial activity against Pseudomonas aeruginosa ATCC 27853 after 24 hrs by two fold dilution technique; conditions: ATCC 27853, 24 h
Summary of the method: (§5)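 Broth dilution MIC. Nutrient broth held log two-fold serial dilutions of compound and was inoculated with about 5 × 10⁵ c.f.u./ml of actively dividing bacteria. Incubation was 24 h at 37 °C, with growth checked visually and spectrophotometrically. MIC is the lowest concentration arresting growth.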

Talaromyces marneffei [10] = assay: Antifungal activity against Penicillium marneffei after 48 hrs by disk diffusion method; summary of the method: as §2
Staphylococcus aureus [11] = assay: Antibacterial activity against Staphylococcus aureus ATCC 25923 after 24 hrs by disc diffusion method; summary of the method: as §1
Talaromyces marneffei [12] = assay: Antifungal activity against Penicillium marneffei after 48 hrs by two fold dilution technique; summary of the method: as §4
Escherichia coli [13] = assay: Antibacterial activity against Escherichia coli ATCC 25922 after 18 to 24 hrs
Streptococcus pyogenes [14] = assay: Antibacterial activity against Streptococcus pyogenes after 18 to 24 hrs
Aspergillus fumigatus [15] = assay: Antifungal activity against Aspergillus fumigatus after 48 hrs by disk diffusion method; summary of the method: as §2
[16] = test system: Trichophyton mentagrophytes; assay: Ratio of MFC to MIC for Trichophyton mentagrophytes; summary of the method: as §3
[17] = test system: Trichophyton mentagrophytes; assay: Antifungal activity against Trichophyton mentagrophytes after 48 hrs by disk diffusion method; summary of the method: as §2
Escherichia coli [18] = assay: Antibacterial activity against Escherichia coli ATCC 25922 after 24 hrs by disc diffusion method; summary of the method: as §1
Staphylococcus aureus [19] = assay: Antibacterial activity against Staphylococcus aureus ATCC 25923 after 24 hrs by two fold dilution technique; conditions: ATCC 25923, 24 h; summary of the method: as §5
Streptococcus pyogenes [20] = assay: Antibacterial activity against Streptococcus pyogenes after 24 hrs by disc diffusion method; summary of the method: as §1
[21] = test system: Trichophyton mentagrophytes; assay: Antifungal activity against Trichophyton mentagrophytes after 48 hrs by two fold dilution technique; summary of the method: as §4
Staphylococcus aureus [22] = assay: Antibacterial activity against Staphylococcus aureus ATCC 25923 after 18 to 24 hrs
Candida albicans [23] = assay: Ratio of MFC to MIC for Candida albicans; summary of the method: as §3
Streptococcus pyogenes [24] = assay: Antibacterial activity against Streptococcus pyogenes after 24 hrs by two fold dilution technique; summary of the method: as §5
Klebsiella pneumoniae [25] = assay: Antibacterial activity against Klebsiella pneumoniae after 24 hrs by two fold dilution technique; summary of the method: as §5
Talaromyces marneffei [26] = assay: Ratio of MFC to MIC for Penicillium marneffei; summary of the method: as §3
Escherichia coli [27] = assay: Antibacterial activity against Escherichia coli ATCC 25922 after 24 hrs by two fold dilution technique; conditions: ATCC 25922, 24 h; summary of the method: as §5
Staphylococcus aureus [28] = assay: Antibacterial activity against Staphylococcus aureus ATCC 25923 at 30 ug after 24 hrs by disc diffusion method; conditions: ATCC 25923, 24 h, read-out: DIZ
Summary of the method: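 Disc diffusion. Inoculum of […] c.f.u./ml (0.5 McFarland) spread on sterile nutrient agar plates. 6 mm Whatman no. 1 paper discs, dry-heat sterilised at 140 °C for 1 h, soaked in a known concentration of compound, then placed on the agar. DMSO disc as negative control. Plates inverted, incubated 24 h at 37 °C. Zone of inhibition diameter measured in mm.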

Escherichia coli [29] = assay: Antibacterial activity against Escherichia coli ATCC 25922 at 30 ug after 24 hrs by disc diffusion method; conditions: ATCC 25922, 24 h, read-out: DIZ; summary of the method: as §1
Klebsiella pneumoniae [30] = assay: Antibacterial activity against Klebsiella pneumoniae at 30 ug after 24 hrs by disc diffusion method; conditions: read-out: DIZ; summary of the method: as §1
Streptococcus pyogenes [31] = assay: Antibacterial activity against Streptococcus pyogenes at 30 ug after 24 hrs by disc diffusion method; conditions: read-out: DIZ; summary of the method: as §1
Pseudomonas aeruginosa [32] = assay: Antibacterial activity against Pseudomonas aeruginosa ATCC 27853 at 30 ug after 24 hrs by disc diffusion method; conditions: ATCC 27853, 24 h, read-out: DIZ; summary of the method: as §1

| SMILES | MBC (Pseudomonas aeruginosa [1]) | diameter of the inhibition zone (DIZ) (Klebsiella pneumoniae [2]) | diameter of the inhibition zone (DIZ) (Pseudomonas aeruginosa [3]) | diameter of the inhibition zone (DIZ) (Candida albicans [4]) | Ratio (Aspergillus fumigatus [5]) | MFC (Candida albicans [6]) | MIC (Candida albicans [6]) | MFC (Aspergillus fumigatus [7]) | MIC (Aspergillus fumigatus [7]) | MBC (Klebsiella pneumoniae [8]) | MIC (Pseudomonas aeruginosa [9]) | diameter of the inhibition zone (DIZ) (Talaromyces marneffei [10]) | diameter of the inhibition zone (DIZ) (Staphylococcus aureus [11]) | MBC (Escherichia coli [13]) | MBC (Streptococcus pyogenes [14]) | MIC (Staphylococcus aureus [19]) | MBC (Staphylococcus aureus [22]) | MIC (Streptococcus pyogenes [24]) | MIC (Klebsiella pneumoniae [25]) | MIC (Escherichia coli [27]) | other results |
| --- | --- | --- | --- | --- | --- | --- | --- | --- | --- | --- | --- | --- | --- | --- | --- | --- | --- | --- | --- | --- | --- |
| CCCCCCCC/C=C\CCCCCCCc1nnc(Nc2ccccc2)s1 | 25 µg/mL (≈ 60.4 µM) | 12.1 mm | 16.3 mm | 27.2 mm | 4 | 12.5 µg/mL (≈ 30.2 µM) | 6.25 µg/mL (≈ 15.1 µM) | 25 µg/mL (≈ 60.4 µM) | 6.25 µg/mL (≈ 15.1 µM) | 50 µg/mL (≈ 121 µM) | 12.5 µg/mL (≈ 30.2 µM) | 16.1 mm | 12.9 mm | 50 µg/mL (≈ 121 µM) | 100 µg/mL (≈ 242 µM) | 12.5 µg/mL (≈ 30.2 µM) | 25 µg/mL (≈ 60.4 µM) | 12.5 µg/mL (≈ 30.2 µM) | 25 µg/mL (≈ 60.4 µM) | 25 µg/mL (≈ 60.4 µM) | MFC (Talaromyces marneffei [12]): 12.5 µg/mL (≈ 30.2 µM); MIC (Talaromyces marneffei [12]): 6.25 µg/mL (≈ 15.1 µM); diameter of the inhibition zone (DIZ) (Aspergillus fumigatus [15]): 23.8 mm; Ratio [16]: 2; diameter of the inhibition zone (DIZ) [17]: 20.3 mm; diameter of the inhibition zone (DIZ) (Escherichia coli [18]): 14.8 mm; diameter of the inhibition zone (DIZ) (Streptococcus pyogenes [20]): 13.1 mm; MFC [21]: 12.5 µg/mL (≈ 30.2 µM); MIC [21]: 6.25 µg/mL (≈ 15.1 µM); Ratio (Candida albicans [23]): 2; Ratio (Talaromyces marneffei [26]): 2 |
| O=C(N[C@H](CO)[C@H](O)c1ccc([N+](=O)[O-])cc1)C(Cl)Cl [CHLORAMPHENICOL] | 12.5 µg/mL (≈ 38.7 µM) | – | – | – | – | – | – | – | – | 12.5 µg/mL (≈ 38.7 µM) | 6.25 µg/mL (≈ 19.3 µM) | – | – | 12.5 µg/mL (≈ 38.7 µM) | 12.5 µg/mL (≈ 38.7 µM) | 6.25 µg/mL (≈ 19.3 µM) | 12.5 µg/mL (≈ 38.7 µM) | 6.25 µg/mL (≈ 19.3 µM) | 6.25 µg/mL (≈ 19.3 µM) | 6.25 µg/mL (≈ 19.3 µM) | zone of inhibition at 30 µg/disc (Staphylococcus aureus [28]): 22 mm; zone of inhibition at 30 µg/disc (Escherichia coli [29]): 27 mm; zone of inhibition at 30 µg/disc (Klebsiella pneumoniae [30]): 19 mm; zone of inhibition at 30 µg/disc (Streptococcus pyogenes [31]): 23 mm; zone of inhibition at 30 µg/disc (Pseudomonas aeruginosa [32]): 32 mm |
| CCCCCC[C@@H](O)C/C=C\CCCCCCCc1nnc(Nc2ccccc2)o1 | 50 µg/mL (≈ 121 µM) | 19.7 mm | 25.6 mm | 23.3 mm | 4 | 100 µg/mL (≈ 242 µM) | 25 µg/mL (≈ 60.4 µM) | 50 µg/mL (≈ 121 µM) | 12.5 µg/mL (≈ 30.2 µM) | 6.25 µg/mL (≈ 15.1 µM) | 6.25 µg/mL (≈ 15.1 µM) | 13.9 mm | 20.2 mm | 25 µg/mL (≈ 60.4 µM) | 12.5 µg/mL (≈ 30.2 µM) | 6.25 µg/mL (≈ 15.1 µM) | 12.5 µg/mL (≈ 30.2 µM) | 6.25 µg/mL (≈ 15.1 µM) | 6.25 µg/mL (≈ 15.1 µM) | 6.25 µg/mL (≈ 15.1 µM) | MFC (Talaromyces marneffei [12]): 100 µg/mL (≈ 242 µM); MIC (Talaromyces marneffei [12]): 12.5 µg/mL (≈ 30.2 µM); diameter of the inhibition zone (DIZ) (Aspergillus fumigatus [15]): 20.7 mm; Ratio [16]: 4; diameter of the inhibition zone (DIZ) [17]: 17.5 mm; diameter of the inhibition zone (DIZ) (Escherichia coli [18]): 22.8 mm; diameter of the inhibition zone (DIZ) (Streptococcus pyogenes [20]): 21.2 mm; MFC [21]: 50 µg/mL (≈ 121 µM); MIC [21]: 12.5 µg/mL (≈ 30.2 µM); Ratio (Candida albicans [23]): 4; Ratio (Talaromyces marneffei [26]): 8 |
